In ChEMBL document CHEMBL1150857, “Dendocarbins A--N, new drimane sesquiterpenes from the nudibranch Dendrodoris carbunculosa” (J Nat Prod, 2001):
Converted amounts (≈) assume the structure as drawn.

What was measured:
Assay type in all cases: functional, cell-based
P388 [1] = assay: Cytotoxicity against drug-sensitive mouse P388 cells
Outline: (§1)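 Murine leukemia P388 lines were tested: the drug-sensitive strain (P388/S), the adriamycin-resistant line (P388/ADR) and the vincristine-resistant line (P388/VCR). Cytotoxicity was expressed as IC50.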

P388 [2] = assay: Cytotoxicity against adriamycin-resistant mouse P388 cells in absence of 0.1 ug/mL adriamycin; outline: as §1
P388 [3] = assay: Cytotoxicity against adriamycin-resistant mouse P388 cells in presence of 0.1 ug/mL adriamycin
P388 [4] = assay: Cytotoxicity against vincristine-resistant mouse P388 cells in presence of 0.004 ug/mL vincristine
P388 [5] = assay: Cytotoxicity against vincristine-resistant mouse P388 cells in absence of 0.004 ug/mL vincristine; outline: as §1

| Compound | IC50 (P388 [1]) | IC50 (P388 [2]) | IC50 (P388 [3]) | IC50 (P388 [4]) | IC50 (P388 [5]) |
| --- | --- | --- | --- | --- | --- |
| CC(=O)O[C@@H]1OC(=O)C2=CC[C@H]3C(C)(C)CCC[C@]3(C)[C@H]21 | 10.2 mg/L (≈ 34.9 µM) | 8 mg/L | 10.1 mg/L | 9 mg/L | 10.2 mg/L (≈ 34.9 µM) |
| CC1(C)CCC[C@]2(C)C3=C(CC[C@@H]12)C(=O)O[C@@H]3O | 3.2 mg/L (≈ 12.8 µM) | 2.5 mg/L | 2.5 mg/L | 2.5 mg/L | 2.5 mg/L (≈ 9.99 µM) |
| CC1(C)CCC[C@]2(C)C3=C(C(=O)OC3O)[C@H](O)C[C@@H]12 (mixture of isomers) [DENDOCARBIN L/DENDOCARBIN M] | > 25 mg/L | > 25 mg/L | > 25 mg/L | > 25 mg/L | > 25 mg/L |
| CC1(C)CCC[C@]2(C)[C@@H]3C(=CC[C@@H]12)C(=O)O[C@H]3O [DENDOCARBIN A] | > 25 mg/L | > 25 mg/L | > 25 mg/L | > 25 mg/L | > 25 mg/L |
| CC1(C)C[C@H](O)C[C@]2(C)[C@H]3C(=O)OCC3=CC[C@@H]12 [DENDOCARBIN B] | 11.5 mg/L (≈ 45.9 µM) | 7 mg/L | 10.5 mg/L | 9 mg/L | 10.2 mg/L (≈ 40.7 µM) |
| CC1(C)CCC[C@]2(C)[C@@H]3C(=C[C@H](O)[C@@H]12)CO[C@H]3O [DENDOCARBIN C] | > 25 mg/L | > 25 mg/L | > 25 mg/L | > 25 mg/L | > 25 mg/L |
| CC1(C)CCC[C@]2(C)[C@H]3[C@H](O)OC(=O)[C@@]3(O)CC[C@@H]12 [DENDOCARBIN D] | 15 mg/L (≈ 55.9 µM) | 16 mg/L | 16 mg/L | 14 mg/L | 16 mg/L (≈ 59.6 µM) |
| CC1(C)[C@@H](O)CC[C@]2(C)[C@H]3C(=O)OC(=O)C3=CC[C@@H]12 [DENDOCARBIN E] | > 25 mg/L | 19 mg/L | > 25 mg/L | > 25 mg/L | 22.5 mg/L (≈ 85.1 µM) |
| C[C@@]1(CO)CCC[C@]2(C)[C@H]3C(=O)OC(=O)C3=CC[C@@H]12 [DENDOCARBIN F] | > 25 mg/L | > 25 mg/L | 22 mg/L | > 25 mg/L | > 25 mg/L |
| CC1(C)CCC[C@]2(C)[C@H]3C(=O)OC(=O)C3=C[C@H](O)[C@@H]12 [DENDOCARBIN G] | > 25 mg/L | > 25 mg/L | > 25 mg/L | > 25 mg/L | > 25 mg/L |
| CC1(C)CCC[C@]2(C)[C@H]3C(=O)OC(=O)C3=CC[C@@H]12 [DENDOCARBIN H] | 10.8 mg/L (≈ 43.5 µM) | 10.1 mg/L | 10.5 mg/L | 8 mg/L | 10.1 mg/L (≈ 40.7 µM) |
| CCOC1OC(=O)C2=C1[C@@H](O)C[C@H]1C(C)(C)CCC[C@]21C (stereo not given in full) [DENDOCARBIN I] | 10 mg/L (≈ 34 µM) | 8 mg/L | 10 mg/L | 10.2 mg/L | 10.2 mg/L (≈ 34.6 µM) |
| CCO[C@H]1OC(=O)C2=C1[C@@]1(C)CCCC(C)(C)[C@@H]1C[C@H]2O [DENDOCARBIN J] | 17 mg/L (≈ 57.7 µM) | 11 mg/L | 8 mg/L | 4 mg/L | 4 mg/L (≈ 13.6 µM) |
| CCO[C@@H]1OC(=O)C2=C1[C@@]1(C)CCCC(C)(C)[C@@H]1C[C@H]2O [DENDOCARBIN K] | 10.5 mg/L (≈ 35.7 µM) | 9 mg/L | 10.5 mg/L | 9 mg/L | 10.5 mg/L (≈ 35.7 µM) |
| CC1(C)CCC[C@]2(C)[C@H]3[C@H](O)OC[C@]34O[C@@H]4[C@H](O)[C@@H]12 [DENDOCARBIN N] | > 25 mg/L | > 25 mg/L | > 25 mg/L | > 25 mg/L | > 25 mg/L |
| CC1(C)CCC[C@]2(C)[C@@H]3C(=CC[C@@H]12)CO[C@H]3O [ISODRIMENINOL] | 13 mg/L (≈ 55 µM) | 18 mg/L | 18 mg/L | > 25 mg/L | 22 mg/L (≈ 93.1 µM) |
